Activity calls are given as the source filed them. The calls are words filed in the database; no cut-off is given here.
How the values were obtained:
HepG2 = experiment: Antiproliferative activity against human HepG2 cells treated for 24 hrs measured after 72 hrs by MTT assay; type: functional, cell-based
THP-1 = experiment: Antiproliferative activity against human THP1 cells treated for 24 hrs measured after 72 hrs by MTT assay; type: functional, cell-based
HL-60 [1] = experiment: Antiproliferative activity against human HL60 cells treated for 24 hrs measured after 72 hrs by MTT assay; type: functional, cell-based
PBMC = experiment: Antiproliferative activity against human PBMC treated for 24 hrs measured after 72 hrs by MTT assay; type: cell-based
PC-3 = experiment: Antiproliferative activity against human PC3 cells treated for 24 hrs measured after 72 hrs by MTT assay; type: functional, cell-based
HL-60 [2] = experiment: Induction of mitochondrial membrane potential loss in human HL60 cells assessed as cells with collapsed mitochondrial membrane potential at 1 uM after 48 hrs by JC-1 staining based flow cytometry (reference value: 7.81%); type: functional
HL-60 [3] = experiment: Induction of apoptosis in human HL60 cells assessed as early apoptotic cells at 1 uM after 48 hrs by Annexin V-FITC/propidium iodide staining based flow cytometry (reference value: 2.66%); type: functional
How it was run: (§1)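 HL-60 cells were treated for 48 h with vehicle alone or with 0.25, 0.5 or 1.0 μM. Cells were then stained with FITC-Annexin V and PI and analysed by two-parameter flow cytometry. Quadrants were scored as viable (LL), early apoptotic (LR), late apoptotic/necrotic (UR) and necrotic (UL). Total apoptosis was taken as early plus late.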

HL-60 [4] = experiment: Induction of mitochondrial membrane potential loss in human HL60 cells assessed as cells with collapsed mitochondrial membrane potential at 0.25 uM after 48 hrs by JC-1 staining based flow cytometry (reference value: 7.81%); type: functional
HL-60 [5] = experiment: Induction of apoptosis in human HL60 cells assessed as necrotic cells at 1 uM after 48 hrs by Annexin V-FITC/propidium iodide staining based flow cytometry (reference value: 0.03%); type: functional; how it was run: as §1
HL-60 [6] = experiment: Cell cycle arrest in human HL60 cells assessed as accumulation at S-phase at 0.25 uM after 48 hrs by propidium iodide staining based flow cytometry (reference value: 25.19%); type: functional
HL-60 [7] = experiment: Induction of mitochondrial membrane potential loss in human HL60 cells assessed as cells with collapsed mitochondrial membrane potential after 48 hrs by JC-1 staining based flow cytometry; type: functional, cell-based
HL-60 [8] = experiment: Induction of apoptosis in human HL60 cells assessed as necrotic cells at 0.5 uM after 48 hrs by Annexin V-FITC/propidium iodide staining based flow cytometry (reference value: 0.03%); type: functional; how it was run: as §1
HL-60 [9] = experiment: Cell cycle arrest in human HL60 cells assessed as accumulation at G1-phase at 0.5 uM after 48 hrs by propidium iodide staining based flow cytometry (reference value: 63.21%); type: functional
HL-60 [10] = experiment: Induction of mitochondrial membrane potential loss in human HL60 cells assessed as cells with intact mitochondrial membrane at 0.25 uM after 48 hrs by JC-1 staining based flow cytometry (reference value: 92.17%); type: functional
HL-60 [11] = experiment: Induction of apoptosis in human HL60 cells assessed as live cells at 1 uM after 48 hrs by Annexin V-FITC/propidium iodide staining based flow cytometry (reference value: 95.75%); type: functional; how it was run: as §1
HL-60 [12] = experiment: Cell cycle arrest in human HL60 cells assessed as accumulation at G2-phase at 1 uM after 48 hrs by propidium iodide staining based flow cytometry (reference value: 11.61%); type: functional
HL-60 [13] = experiment: Induction of apoptosis in human HL60 cells assessed as live cells at 0.25 uM after 48 hrs by Annexin V-FITC/propidium iodide staining based flow cytometry (reference value: 95.75%); type: functional; how it was run: as §1
HL-60 [14] = experiment: Induction of apoptosis in human HL60 cells assessed as chromatin condensation at 0.25 to 1 uM after 48 hrs […]; type: functional, cell-based
HL-60 [15] = experiment: Induction of apoptosis in human HL60 cells after 48 hrs by Annexin V-FITC/propidium iodide staining based flow cytometry; type: functional, cell-based; how it was run: as §1
HL-60 [16] = experiment: Induction of mitochondrial membrane potential loss in human HL60 cells assessed as cells with collapsed mitochondrial membrane potential at 0.5 uM after 48 hrs by JC-1 staining based flow cytometry (reference value: 7.81%); type: functional
HL-60 [17] = experiment: Cell cycle arrest in human HL60 cells assessed as accumulation at G2-phase at 0.25 uM after 48 hrs by propidium iodide staining based flow cytometry (reference value: 11.61%); type: functional
HL-60 [18] = experiment: Cell cycle arrest in human HL60 cells assessed as accumulation at G1-phase at 0.25 uM after 48 hrs by propidium iodide staining based flow cytometry (reference value: 63.21%); type: functional
HL-60 [19] = experiment: Induction of apoptosis in human HL60 cells assessed as late apoptotic cells at 0.25 uM after 48 hrs by Annexin V-FITC/propidium iodide staining based flow cytometry (reference value: 1.56%); type: functional; how it was run: as §1
HL-60 [20] = experiment: Induction of apoptosis in human HL60 cells assessed as necrotic cells at 0.25 uM after 48 hrs by Annexin V-FITC/propidium iodide staining based flow cytometry (reference value: 0.03%); type: functional; how it was run: as §1
HL-60 [21] = experiment: Induction of apoptosis in human HL60 cells assessed as late apoptotic cells at 0.5 uM after 48 hrs by Annexin V-FITC/propidium iodide staining based flow cytometry (reference value: 1.56%); type: functional; how it was run: as §1
HL-60 [22] = experiment: Induction of apoptosis in human HL60 cells assessed as early apoptotic cells at 0.25 uM after 48 hrs by Annexin V-FITC/propidium iodide staining based flow cytometry (reference value: 2.66%); type: functional; how it was run: as §1
HL-60 [23] = experiment: Induction of apoptosis in human HL60 cells assessed as live cells at 0.5 uM after 48 hrs by Annexin V-FITC/propidium iodide staining based flow cytometry (reference value: 95.75%); type: functional; how it was run: as §1
HL-60 [24] = experiment: Cell cycle arrest in human HL60 cells assessed as accumulation at S-phase at 0.5 uM after 48 hrs by propidium iodide staining based flow cytometry (reference value: 25.19%); type: functional
HL-60 [25] = experiment: Induction of apoptosis in human HL60 cells assessed as early apoptotic cells at 0.5 uM after 48 hrs by Annexin V-FITC/propidium iodide staining based flow cytometry (reference value: 2.66%); type: functional; how it was run: as §1
HL-60 [26] = experiment: Induction of mitochondrial membrane potential loss in human HL60 cells assessed as cells with intact mitochondrial membrane at 1 uM after 48 hrs by JC-1 staining based flow cytometry (reference value: 92.17%); type: functional
HL-60 [27] = experiment: Induction of apoptosis in human HL60 cells assessed as nuclear fragmentation at 0.25 to 1 uM after 48 hrs by […]; type: functional, cell-based
HL-60 [28] = experiment: Induction of apoptosis in human HL60 cells assessed as late apoptotic cells at 1 uM after 48 hrs by Annexin V-FITC/propidium iodide staining based flow cytometry (reference value: 1.56%); type: functional; how it was run: as §1
HL-60 [29] = experiment: Cell cycle arrest in human HL60 cells assessed as accumulation at S-phase at 1 uM after 48 hrs by propidium iodide staining based flow cytometry (reference value: 25.19%); type: functional
HL-60 [30] = experiment: Induction of mitochondrial membrane potential loss in human HL60 cells assessed as cells with intact mitochondrial membrane at 0.5 uM after 48 hrs by JC-1 staining based flow cytometry (reference value: 92.17%); type: functional
HL-60 [31] = experiment: Cell cycle arrest in human HL60 cells assessed as accumulation at G2-phase at 0.5 uM after 48 hrs by propidium iodide staining based flow cytometry (reference value: 11.61%); type: functional
HL-60 [32] = experiment: Cell cycle arrest in human HL60 cells assessed as accumulation at G1-phase at 1 uM after 48 hrs by propidium iodide staining based flow cytometry (reference value: 63.21%); type: functional

CN1c2ccccc2C(=O)N2CCc3c(n(CCCOCCCOC(=O)CCCc4ccc(N(CCCl)CCCl)cc4)c4ccccc34)C21 (stereo unspecified)
IC50 (HepG2): > 100 µM | IC50 (THP-1): 5.31 µM | IC50 (HL-60 [1]): 1.29 µM | IC50 (PBMC): > 200 µM | IC50 (PC-3): 27.6 µM

CN1c2ccccc2C(=O)N2CCc3c(n(CCOC(=O)CCCc4ccc(N(CCCl)CCCl)cc4)c4ccccc34)C21 (stereo unspecified)
IC50 (HepG2): > 100 µM | IC50 (THP-1): 4.82 µM | IC50 (HL-60 [1]): 11.3 µM | IC50 (PBMC): > 200 µM | IC50 (PC-3): 45.7 µM

CN1c2ccccc2C(=O)N2CCc3c([nH]c4ccccc34)C21 (stereo unspecified)
IC50 (HepG2): 9.32 µM | IC50 (THP-1): 3.37 µM | IC50 (HL-60 [1]): 1.39 µM | IC50 (PBMC): 22.9 µM | IC50 (PC-3): 14 µM

COC(=O)[C@H](Cc1ccc(N(CCCl)CCCl)cc1)NC(=O)CCC(=O)OCCCn1c2c(c3ccccc31)CCN1C(=O)c3ccccc3N(C)C21 (stereo partly specified)
IC50 (HepG2): > 100 µM | IC50 (THP-1): 2.37 µM | IC50 (HL-60 [1]): 1.12 µM | IC50 (PBMC): > 200 µM | IC50 (PC-3): > 100 µM

CN1c2ccccc2C(=O)N2CCc3c(n(CCCOCCCOC(=O)c4ccc(N(CCCl)CCCl)cc4)c4ccccc34)C21 (stereo unspecified)
IC50 (HepG2): > 100 µM | IC50 (THP-1): 9.29 µM | IC50 (HL-60 [1]): 22.3 µM | IC50 (PBMC): > 200 µM | IC50 (PC-3): > 100 µM

COC(=O)[C@H](Cc1ccc(N(CCCl)CCCl)cc1)NC(=O)CCC(=O)OCCCOCCCn1c2c(c3ccccc31)CCN1C(=O)c3ccccc3N(C)C21 (stereo partly specified)
Activity (HL-60 [2]): 62.78% | Activity (HL-60 [3]): 57.54% | Activity (HL-60 [4]): 14.13% | Activity (HL-60 [5]): 0.79% | Activity (HL-60 [6]): 24.42% | Activity (HL-60 [7]): Dose-dependent effect | Activity (HL-60 [8]): 0.72% | Activity (HL-60 [9]): 58.52% | Activity (HL-60 [10]): 85.67% | Activity (HL-60 [11]): 34.97% | Activity (HL-60 [12]): 25.99% | Activity (HL-60 [13]): 83.31% | Activity (HL-60 [14]): Active | Activity (HL-60 [15]): Dose-dependent effect | Activity (HL-60 [16]): 28.51% | Activity (HL-60 [17]): 13.19% | Activity (HL-60 [18]): 62.39% | Activity (HL-60 [19]): 5.69% | Activity (HL-60 [20]): 0.58% | IC50 (HepG2): 17 µM | Activity (HL-60 [21]): 5.27% | Activity (HL-60 [22]): 10.41% | Activity (HL-60 [23]): 53.71% | Activity (HL-60 [24]): 26.28% | Activity (HL-60 [25]): 40.31% | IC50 (THP-1): 4.05 µM | IC50 (HL-60 [1]): 0.5 µM | Activity (HL-60 [26]): 37.22% | IC50 (PBMC): > 200 µM | Activity (HL-60 [27]): Active | Activity (HL-60 [28]): 6.7% | Activity (HL-60 [29]): 28.18% | IC50 (PC-3): > 100 µM | Activity (HL-60 [30]): 71.49% | Activity (HL-60 [31]): 15.19% | Activity (HL-60 [32]): 45.83%

CN1c2ccccc2C(=O)N2CCc3c(n(CCO)c4ccccc34)C21 (stereo unspecified)
IC50 (HepG2): > 100 µM | IC50 (THP-1): 1.64 µM | IC50 (HL-60 [1]): 7.1 µM | IC50 (PBMC): > 200 µM | IC50 (PC-3): 12.3 µM

COC(=O)[C@H](Cc1ccc(N(CCCl)CCCl)cc1)NC(=O)CCC(=O)OCCn1c2c(c3ccccc31)CCN1C(=O)c3ccccc3N(C)C21 (stereo partly specified)
IC50 (HepG2): > 100 µM | IC50 (THP-1): 9.37 µM | IC50 (HL-60 [1]): 3.11 µM | IC50 (PBMC): > 200 µM | IC50 (PC-3): > 100 µM

CN1c2ccccc2C(=O)N2CCc3c(n(CCCCCCO)c4ccccc34)C21 (stereo unspecified)
IC50 (HepG2): > 100 µM | IC50 (THP-1): 6.97 µM | IC50 (HL-60 [1]): 8.53 µM | IC50 (PBMC): > 200 µM | IC50 (PC-3): 21.5 µM

O=C(O)CCCc1ccc(N(CCCl)CCCl)cc1 [CHLORAMBUCIL]
IC50 (HepG2): > 100 µM | IC50 (THP-1): 5.3 µM | IC50 (HL-60 [1]): 12.9 µM | IC50 (PBMC): > 200 µM | IC50 (PC-3): 42.1 µM
